Test results reported in ChEMBL document CHEMBL5058577, “EUbOPEN Chemogenomics Library 2 (Multiplex)” (2022).

Tested on: Fibroblast
Assay: Multiplex assay against human fibroblast
Type: toxicity, cell-based
In short: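 On a CQ1 microscope at 37°C and 5% CO2, live cells were imaged after compound addition. They had been stained at seeding with Hoechst33342, BioTracker Green Microtubule Cytoskeleton Dye, MitoTracker Red and Annexin V Alexa Fluor 680. CellPathfinder machine-learning gating assigned cells to Hoechst high-intensity objects or normal cells, normal cells to healthy, pyknosed or fragmented nuclei, and pyknosed cells to mitotic or apoptotic. Tubulin, mitochondrial-mass and membrane-permeability phenotypes are per cents of healthy-nucleus cells.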

[1] = 12 h, 1 µM, compound concentration 1 uM, replicate 1
[2] = 12 h, 1 µM, compound concentration 1 uM, replicate 2
[3] = 12 h, 10 µM, compound concentration 10 uM, replicate 1
[4] = 12 h, 10 µM, compound concentration 10 uM, replicate 2
[5] = 24 h, 1 µM, compound concentration 1 uM, replicate 1
[6] = 24 h, 1 µM, compound concentration 1 uM, replicate 2
[7] = 24 h, 10 µM, compound concentration 10 uM, replicate 1
[8] = 24 h, 10 µM, compound concentration 10 uM, replicate 2
[9] = 48 h, 1 µM, compound concentration 1 uM, replicate 1
[10] = 48 h, 1 µM, compound concentration 1 uM, replicate 2
[11] = 48 h, 10 µM, compound concentration 10 uM, replicate 1
[12] = 48 h, 10 µM, compound concentration 10 uM, replicate 2

SMILES: Cc1noc(-c2ccc(-c3ccc(CC(=O)O)cc3)cc2)c1NC(=O)O[C@H](C)c1ccccc1Cl
- Population Apoptotic (%) [1]: 22%
- Population Fragmented Nuclei (%) [1]: 14%
- Population Healthy Nuclei (%) [1]: 77%
- Population Hoechst High Intensity Objects (%) [1]: 0%
- Population Membrane Permeable-Phenotype (%) [1]: 0%
- Population Mitochondria Different-Phenotype (%) [1]: 1%
- Population Mitotic Cells (%) [1]: 77%
- Population Normal (%) [1]: 100%
- Population Pyknosed Nuclei (%) [1]: 8%
- Population Tubulin-Different-Phenotype (%) [1]: 10%
- Total Cell Count [1]: 106
- Population Apoptotic (%) [2]: 58%
- Population Fragmented Nuclei (%) [2]: 21%
- Population Healthy Nuclei (%) [2]: 60%
- Population Hoechst High Intensity Objects (%) [2]: 5%
- Population Membrane Permeable-Phenotype (%) [2]: 5%
- Population Mitochondria Different-Phenotype (%) [2]: 2%
- Population Mitotic Cells (%) [2]: 41%
- Population Normal (%) [2]: 95%
- Population Pyknosed Nuclei (%) [2]: 18%
- Population Tubulin-Different-Phenotype (%) [2]: 26%
- Total Cell Count [2]: 140
- Population Apoptotic (%) [3]: 40%
- Population Fragmented Nuclei (%) [3]: 20%
- Population Healthy Nuclei (%) [3]: 62%
- Population Hoechst High Intensity Objects (%) [3]: 1%
- Population Membrane Permeable-Phenotype (%) [3]: 1%
- Population Mitochondria Different-Phenotype (%) [3]: 6%
- Population Mitotic Cells (%) [3]: 60%
- Population Normal (%) [3]: 98%
- Population Pyknosed Nuclei (%) [3]: 17%
- Population Tubulin-Different-Phenotype (%) [3]: 31%
- Total Cell Count [3]: 119
- Population Apoptotic (%) [4]: 29%
- Population Fragmented Nuclei (%) [4]: 17%
- Population Healthy Nuclei (%) [4]: 45%
- Population Hoechst High Intensity Objects (%) [4]: 6%
- Population Membrane Permeable-Phenotype (%) [4]: 2%
- Population Mitochondria Different-Phenotype (%) [4]: 10%
- Population Mitotic Cells (%) [4]: 70%
- Population Normal (%) [4]: 93%
- Population Pyknosed Nuclei (%) [4]: 36%
- Population Tubulin-Different-Phenotype (%) [4]: 57%
- Total Cell Count [4]: 90
- Population Apoptotic (%) [5]: 20%
- Population Fragmented Nuclei (%) [5]: 16%
- Population Healthy Nuclei (%) [5]: 78%
- Population Hoechst High Intensity Objects (%) [5]: 0%
- Population Membrane Permeable-Phenotype (%) [5]: 0%
- Population Mitochondria Different-Phenotype (%) [5]: 1%
- Population Mitotic Cells (%) [5]: 80%
- Population Normal (%) [5]: 100%
- Population Pyknosed Nuclei (%) [5]: 4%
- Population Tubulin-Different-Phenotype (%) [5]: 10%
- Total Cell Count [5]: 102
- Population Apoptotic (%) [6]: 52%
- Population Fragmented Nuclei (%) [6]: 30%
- Population Healthy Nuclei (%) [6]: 57%
- Population Hoechst High Intensity Objects (%) [6]: 2%
- Population Membrane Permeable-Phenotype (%) [6]: 1%
- Population Mitochondria Different-Phenotype (%) [6]: 7%
- Population Mitotic Cells (%) [6]: 47%
- Population Normal (%) [6]: 97%
- Population Pyknosed Nuclei (%) [6]: 12%
- Population Tubulin-Different-Phenotype (%) [6]: 28%
- Total Cell Count [6]: 161
- Population Apoptotic (%) [7]: 50%
- Population Fragmented Nuclei (%) [7]: 20%
- Population Healthy Nuclei (%) [7]: 68%
- Population Hoechst High Intensity Objects (%) [7]: 1%
- Population Membrane Permeable-Phenotype (%) [7]: 0%
- Population Mitochondria Different-Phenotype (%) [7]: 7%
- Population Mitotic Cells (%) [7]: 50%
- Population Normal (%) [7]: 98%
- Population Pyknosed Nuclei (%) [7]: 11%
- Population Tubulin-Different-Phenotype (%) [7]: 29%
- Total Cell Count [7]: 122
- Population Apoptotic (%) [8]: 32%
- Population Fragmented Nuclei (%) [8]: 26%
- Population Healthy Nuclei (%) [8]: 41%
- Population Mitochondria Different-Phenotype (%) [8]: 10%
- Population Mitotic Cells (%) [8]: 67%
- Population Pyknosed Nuclei (%) [8]: 31%
- Population Tubulin-Different-Phenotype (%) [8]: 65%
- Total Cell Count [8]: 98
- Population Apoptotic (%) [9]: 44%
- Population Fragmented Nuclei (%) [9]: 18%
- Population Healthy Nuclei (%) [9]: 73%
- Population Hoechst High Intensity Objects (%) [9]: 1%
- Population Membrane Permeable-Phenotype (%) [9]: 1%
- Population Mitochondria Different-Phenotype (%) [9]: 1%
- Population Mitotic Cells (%) [9]: 55%
- Population Normal (%) [9]: 98%
- Population Pyknosed Nuclei (%) [9]: 8%
- Population Tubulin-Different-Phenotype (%) [9]: 16%
- Total Cell Count [9]: 112
- Population Apoptotic (%) [10]: 60%
- Population Fragmented Nuclei (%) [10]: 35%
- Population Healthy Nuclei (%) [10]: 55%
- Population Hoechst High Intensity Objects (%) [10]: 2%
- Population Membrane Permeable-Phenotype (%) [10]: 5%
- Population Mitochondria Different-Phenotype (%) [10]: 3%
- Population Mitotic Cells (%) [10]: 40%
- Population Normal (%) [10]: 97%
- Population Tubulin-Different-Phenotype (%) [10]: 25%
- Total Cell Count [10]: 171
- Population Apoptotic (%) [11]: 23%
- Population Fragmented Nuclei (%) [11]: 30%
- Population Healthy Nuclei (%) [11]: 55%
- Population Hoechst High Intensity Objects (%) [11]: 4%
- Population Membrane Permeable-Phenotype (%) [11]: 2%
- Population Mitochondria Different-Phenotype (%) [11]: 4%
- Population Mitotic Cells (%) [11]: 76%
- Population Normal (%) [11]: 95%
- Population Pyknosed Nuclei (%) [11]: 13%
- Population Tubulin-Different-Phenotype (%) [11]: 35%
- Total Cell Count [11]: 133
- Population Apoptotic (%) [12]: 39%
- Population Fragmented Nuclei (%) [12]: 40%
- Population Healthy Nuclei (%) [12]: 37%
- Population Hoechst High Intensity Objects (%) [12]: 2%
- Population Membrane Permeable-Phenotype (%) [12]: 0%
- Population Mitochondria Different-Phenotype (%) [12]: 10%
- Population Mitotic Cells (%) [12]: 60%
- Population Normal (%) [12]: 97%
- Population Pyknosed Nuclei (%) [12]: 22%
- Population Tubulin-Different-Phenotype (%) [12]: 69%
- Total Cell Count [12]: 107
